Measurements: paper PMC3781598 (Pharmaceutical research, 2013)

What was measured:
human CYP2A13 = biological target: T1, human CYP2A13 (Homo sapiens, UniProt Q16696); experiment: Spectral ligand binding assay; details: for Spectral shift type 2A13: UV/Vis difference spectra
T1 sequence (Q16696 25-494): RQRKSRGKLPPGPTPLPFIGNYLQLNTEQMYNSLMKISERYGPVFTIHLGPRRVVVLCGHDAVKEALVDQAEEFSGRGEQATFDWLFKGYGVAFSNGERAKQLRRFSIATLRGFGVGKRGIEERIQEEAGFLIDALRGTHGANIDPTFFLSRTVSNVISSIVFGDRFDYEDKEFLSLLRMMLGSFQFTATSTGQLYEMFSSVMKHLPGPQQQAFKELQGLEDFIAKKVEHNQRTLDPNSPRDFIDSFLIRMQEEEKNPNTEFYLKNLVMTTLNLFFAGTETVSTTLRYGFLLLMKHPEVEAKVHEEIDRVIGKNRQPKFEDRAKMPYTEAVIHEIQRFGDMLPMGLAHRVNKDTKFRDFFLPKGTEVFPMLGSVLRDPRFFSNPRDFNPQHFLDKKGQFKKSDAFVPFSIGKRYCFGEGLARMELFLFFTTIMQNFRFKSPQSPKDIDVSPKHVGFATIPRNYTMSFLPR

hERG = hERG (Homo sapiens, UniProt Q12809); experiment: hERG patch clamp assay; format: cell-based; details: for inhibition at 10 µM: human
In short: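 hERG inhibition by patch clamp, measured as block of the tail current. Highest test concentration was 10 μM.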

[1] = Metabolic stability in liver microsomes; format: in vitro ADME, human; details: for Percent Loss of Substrate / substrate remaining: human liver microsomes; for Percent Loss of Substrate: 1 μM, 20-minute incubation; for substrate remaining: at the end of 20 min; for half-life at 1 μM / microsomal CLint at 1 μM: human, liver microsomes, pH 7.4
In short: (§1)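 Pooled liver or lung microsomes (male B6C2F1 mouse, male Sprague-Dawley rat, human) at 1.0 mg protein/ml in 50 mM potassium phosphate pH 7.4, 3 mM MgCl2, 1 mM EDTA. […] Stopped at 0, 5, 10, 20 min with acetonitrile containing antipyrene, then LC/MS/MS. Single-exponential kel gave T1/2. CLint = kel × incubation volume/mg protein.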

[2] = Metabolic stability in lung microsomes; format: in vitro ADME; details: human lung microsomes, 1 μM, 20-minute incubation
In short: as §1

[3] = Metabolic stability in liver microsomes; format: in vitro ADME, male B6C2F1 mouse; details: for half-life at 1 μM / microsomal CLint at 1 μM: male, B6C2F1, mouse, liver microsomes, pH 7.4; for Percent Loss of Substrate: mouse liver microsomes, 1 μM, 20-minute incubation
In short: as §1

[4] = Metabolic stability in lung microsomes; format: in vitro ADME, male B6C2F1 mouse; details: for half-life at 1 μM / microsomal CLint at 1 μM: male, B6C2F1, mouse, lung microsomes, pH 7.4; for Percent Loss of Substrate: mouse lung microsomes, 1 μM, 20-minute incubation
In short: as §1

[5] = Metabolic stability in liver microsomes; format: in vitro ADME, male Sprague-Dawley rat; details: for half-life at 1 μM / microsomal CLint at 1 μM: male, Sprague-Dawley, rat, liver microsomes, pH 7.4; for Percent Loss of Substrate: rat liver microsomes, 1 μM, 20-minute incubation
In short: as §1

[6] = Metabolic stability in lung microsomes; format: in vitro ADME, male Sprague-Dawley rat; details: for half-life at 1 μM / microsomal CLint at 1 μM: male, Sprague-Dawley, rat, lung microsomes, pH 7.4; for Percent Loss of Substrate: rat lung microsomes, 1 μM, 20-minute incubation
In short: as §1

CYP2C8 = biological target: T2, CYP2C8 (Homo sapiens, UniProt P10632); experiment: Metabolic stability phenotyping with recombinantly expressed CYPs; format: in vitro ADME; details: recombinant CYP2C8, pH 7.4
T2 sequence (P10632 1-490): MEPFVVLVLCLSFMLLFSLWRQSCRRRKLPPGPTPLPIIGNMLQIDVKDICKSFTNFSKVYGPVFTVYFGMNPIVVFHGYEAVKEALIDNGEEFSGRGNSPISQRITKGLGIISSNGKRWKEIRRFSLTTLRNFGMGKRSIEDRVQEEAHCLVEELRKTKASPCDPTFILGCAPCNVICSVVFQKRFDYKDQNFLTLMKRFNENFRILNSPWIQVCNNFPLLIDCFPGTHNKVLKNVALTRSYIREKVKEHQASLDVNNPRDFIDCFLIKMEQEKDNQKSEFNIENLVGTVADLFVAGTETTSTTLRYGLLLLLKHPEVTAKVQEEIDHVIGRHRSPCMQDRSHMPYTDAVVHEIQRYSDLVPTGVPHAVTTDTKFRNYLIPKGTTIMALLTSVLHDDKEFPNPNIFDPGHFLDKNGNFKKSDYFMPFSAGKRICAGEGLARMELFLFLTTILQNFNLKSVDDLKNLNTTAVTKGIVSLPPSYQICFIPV
In short: (§2)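 Each recombinant human CYP at 100 pmol/ml with 1 μM test compound in potassium phosphate pH 7.4, 3.33 mM MgCl2. Prewarmed 10 min at 37 °C, then started with NADPH regenerating system; no-NADPH buffer controls. Aliquots at 0–45 min quenched in methanol with buspirone internal standard. MS peak-area ratios gave ln(ratio)-vs-time slope, converted to T1/2. Duplicates.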

CYP2C9 = CYP2C9 (Homo sapiens, UniProt P11712); experiment: as above; format: in vitro ADME; details: recombinant CYP2C9, pH 7.4
In short: as §2

CYP2D6 = CYP2D6 (Homo sapiens, UniProt P10635); experiment: as above; format: in vitro ADME; details: recombinant CYP2D6, pH 7.4
In short: as §2

CYP3A4 = CYP3A4 (Homo sapiens, UniProt P08684); experiment: as above; format: in vitro ADME; details: recombinant CYP3A4, pH 7.4
In short: as §2

CYP2C19 = CYP2C19 (Homo sapiens, UniProt P33261); experiment: as above; format: in vitro ADME; details: recombinant CYP2C19, pH 7.4
In short: as §2

CYP2B6 = biological target: T3, CYP2B6 (Homo sapiens, UniProt P20813); experiment: as above; format: in vitro ADME; details: recombinant CYP2B6, pH 7.4
T3 sequence (P20813 1-491): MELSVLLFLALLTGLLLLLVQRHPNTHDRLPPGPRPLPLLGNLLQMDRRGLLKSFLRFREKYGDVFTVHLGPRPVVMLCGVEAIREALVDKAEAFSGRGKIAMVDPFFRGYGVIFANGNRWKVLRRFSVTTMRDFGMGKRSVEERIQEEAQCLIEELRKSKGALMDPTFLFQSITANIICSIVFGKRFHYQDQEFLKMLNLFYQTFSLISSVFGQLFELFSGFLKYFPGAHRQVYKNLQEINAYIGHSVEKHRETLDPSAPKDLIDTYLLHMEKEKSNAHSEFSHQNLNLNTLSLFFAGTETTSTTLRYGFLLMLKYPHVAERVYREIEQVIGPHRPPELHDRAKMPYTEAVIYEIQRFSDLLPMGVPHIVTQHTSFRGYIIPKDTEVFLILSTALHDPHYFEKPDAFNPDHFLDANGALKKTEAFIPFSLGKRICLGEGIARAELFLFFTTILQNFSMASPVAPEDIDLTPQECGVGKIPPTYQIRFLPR
In short: as §2

[7] = Kd 2A13, spectral titration, ≥ = minimal Kd value

Sequence of hERG (Q12809 whole entry): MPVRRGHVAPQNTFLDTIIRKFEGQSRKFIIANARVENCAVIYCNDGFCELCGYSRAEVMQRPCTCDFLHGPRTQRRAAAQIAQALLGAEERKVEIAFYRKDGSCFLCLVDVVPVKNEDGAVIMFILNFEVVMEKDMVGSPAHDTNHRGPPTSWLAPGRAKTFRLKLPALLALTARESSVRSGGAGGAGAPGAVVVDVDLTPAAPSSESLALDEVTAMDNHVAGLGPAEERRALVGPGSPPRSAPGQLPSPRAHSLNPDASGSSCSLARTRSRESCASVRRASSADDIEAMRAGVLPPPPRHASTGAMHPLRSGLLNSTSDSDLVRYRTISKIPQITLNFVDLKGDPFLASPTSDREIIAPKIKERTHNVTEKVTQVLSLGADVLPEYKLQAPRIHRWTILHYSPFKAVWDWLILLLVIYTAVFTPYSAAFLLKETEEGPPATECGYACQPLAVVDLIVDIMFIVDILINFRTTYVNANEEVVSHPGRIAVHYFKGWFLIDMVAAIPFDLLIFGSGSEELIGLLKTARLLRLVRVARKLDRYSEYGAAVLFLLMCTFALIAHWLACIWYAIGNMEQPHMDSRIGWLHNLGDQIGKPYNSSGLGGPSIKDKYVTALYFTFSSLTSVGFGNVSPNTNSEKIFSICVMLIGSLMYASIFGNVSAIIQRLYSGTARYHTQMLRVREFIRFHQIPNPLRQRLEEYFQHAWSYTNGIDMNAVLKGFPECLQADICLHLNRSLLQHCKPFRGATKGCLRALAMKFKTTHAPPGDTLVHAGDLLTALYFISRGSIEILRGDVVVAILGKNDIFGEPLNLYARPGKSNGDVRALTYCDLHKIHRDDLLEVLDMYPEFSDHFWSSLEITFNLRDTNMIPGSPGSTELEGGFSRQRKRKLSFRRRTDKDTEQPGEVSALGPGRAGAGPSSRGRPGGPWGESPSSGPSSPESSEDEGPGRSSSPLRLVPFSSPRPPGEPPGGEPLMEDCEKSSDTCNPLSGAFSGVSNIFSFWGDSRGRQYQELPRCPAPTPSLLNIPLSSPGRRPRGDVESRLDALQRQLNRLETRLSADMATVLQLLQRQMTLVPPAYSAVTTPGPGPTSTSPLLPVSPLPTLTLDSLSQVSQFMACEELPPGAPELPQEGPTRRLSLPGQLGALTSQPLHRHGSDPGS
Sequence of CYP2D6 (P10635 whole entry): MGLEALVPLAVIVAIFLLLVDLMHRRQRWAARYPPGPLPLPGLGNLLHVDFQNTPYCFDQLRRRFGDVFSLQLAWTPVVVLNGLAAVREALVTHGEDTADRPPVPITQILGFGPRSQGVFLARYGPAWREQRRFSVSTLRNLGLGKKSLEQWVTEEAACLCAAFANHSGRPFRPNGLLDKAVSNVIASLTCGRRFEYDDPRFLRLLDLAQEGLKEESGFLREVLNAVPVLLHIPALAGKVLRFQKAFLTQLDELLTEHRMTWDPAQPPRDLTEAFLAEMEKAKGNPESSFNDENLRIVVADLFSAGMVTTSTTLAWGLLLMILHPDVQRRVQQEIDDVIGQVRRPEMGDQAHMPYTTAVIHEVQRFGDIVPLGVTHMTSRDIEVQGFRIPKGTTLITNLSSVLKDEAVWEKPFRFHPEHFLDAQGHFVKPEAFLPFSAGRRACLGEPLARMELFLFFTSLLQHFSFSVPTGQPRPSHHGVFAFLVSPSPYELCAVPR
Sequence of CYP3A4 (P08684 2-503 limits assumed): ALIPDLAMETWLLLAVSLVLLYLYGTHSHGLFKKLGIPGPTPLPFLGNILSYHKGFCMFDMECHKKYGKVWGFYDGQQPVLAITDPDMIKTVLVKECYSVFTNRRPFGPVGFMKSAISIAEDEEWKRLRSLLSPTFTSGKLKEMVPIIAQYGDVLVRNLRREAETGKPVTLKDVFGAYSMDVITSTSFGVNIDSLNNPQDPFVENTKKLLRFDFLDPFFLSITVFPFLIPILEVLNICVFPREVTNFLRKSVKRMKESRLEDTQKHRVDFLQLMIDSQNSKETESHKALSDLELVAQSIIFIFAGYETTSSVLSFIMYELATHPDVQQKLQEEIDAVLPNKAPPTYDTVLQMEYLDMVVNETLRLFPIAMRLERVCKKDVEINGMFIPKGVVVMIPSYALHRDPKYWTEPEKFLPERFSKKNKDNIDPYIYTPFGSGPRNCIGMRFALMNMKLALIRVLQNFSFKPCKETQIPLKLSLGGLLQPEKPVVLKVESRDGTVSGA
Sequence of CYP2C9 (P11712 whole entry): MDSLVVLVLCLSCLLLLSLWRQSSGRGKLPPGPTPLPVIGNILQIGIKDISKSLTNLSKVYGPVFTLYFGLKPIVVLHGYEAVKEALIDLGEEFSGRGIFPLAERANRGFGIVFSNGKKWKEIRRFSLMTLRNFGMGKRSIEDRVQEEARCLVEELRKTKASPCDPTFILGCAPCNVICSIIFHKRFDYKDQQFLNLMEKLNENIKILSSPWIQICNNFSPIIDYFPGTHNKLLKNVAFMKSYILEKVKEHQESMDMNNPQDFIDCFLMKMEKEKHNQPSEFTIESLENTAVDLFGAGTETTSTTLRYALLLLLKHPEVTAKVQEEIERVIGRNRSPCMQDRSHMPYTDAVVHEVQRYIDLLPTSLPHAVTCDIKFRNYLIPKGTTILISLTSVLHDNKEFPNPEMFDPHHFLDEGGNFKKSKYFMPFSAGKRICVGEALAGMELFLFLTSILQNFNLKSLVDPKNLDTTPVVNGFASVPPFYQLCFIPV
Sequence of CYP2C19 (P33261 whole entry): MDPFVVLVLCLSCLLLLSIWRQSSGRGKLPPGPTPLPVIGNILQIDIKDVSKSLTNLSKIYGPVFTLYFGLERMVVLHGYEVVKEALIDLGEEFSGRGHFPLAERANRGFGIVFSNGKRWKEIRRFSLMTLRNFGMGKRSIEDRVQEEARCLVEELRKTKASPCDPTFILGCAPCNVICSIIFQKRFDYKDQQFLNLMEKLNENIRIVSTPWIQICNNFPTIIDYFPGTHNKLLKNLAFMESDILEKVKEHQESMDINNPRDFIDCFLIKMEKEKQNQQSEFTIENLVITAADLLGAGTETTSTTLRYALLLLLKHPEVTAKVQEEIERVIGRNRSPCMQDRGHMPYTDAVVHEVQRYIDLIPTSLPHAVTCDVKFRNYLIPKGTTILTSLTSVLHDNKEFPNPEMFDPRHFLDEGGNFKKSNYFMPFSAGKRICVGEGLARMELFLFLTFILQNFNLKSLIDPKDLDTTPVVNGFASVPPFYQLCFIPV

| SMILES | Kd (human CYP2A13; [7]) [µM] | Spectral shift type 2A13 (human CYP2A13) | IC50 (hERG) [µM] | inhibition at 10 µM (hERG) [%] | Percent Loss of Substrate [1] [%] | substrate remaining [1] [%] | half-life at 1 μM [1] [min] | microsomal CLint at 1 μM [1] [µL/min/mg] | Percent Loss of Substrate [2] | half-life at 1 μM [3] [min] | microsomal CLint at 1 μM [3] [µL/min/mg] | Percent Loss of Substrate [3] | half-life at 1 μM [4] [min] | microsomal CLint at 1 μM [4] [µL/min/mg] | Percent Loss of Substrate [4] [%] | half-life at 1 μM [5] [min] | microsomal CLint at 1 μM [5] [µL/min/mg] | Percent Loss of Substrate [5] [%] | half-life at 1 μM [6] [min] | microsomal CLint at 1 μM [6] [µL/min/mg] | further results |
| --- | --- | --- | --- | --- | --- | --- | --- | --- | --- | --- | --- | --- | --- | --- | --- | --- | --- | --- | --- | --- | --- |
| Clc1ccccc1CN1CCOCC1 [Compound 3, 4-(2-chlorobenzyl)morpholine] | 5.9 ± 3.4 | I | > 10 | 13.9 | 47.0 | 53 | 22.9 | 30.3 | No Loss/No Loss | 1 | 687 | 100/100% | 1.6 | 433 | 99.9 | 4.7 | 149 | 96.7 | 2.4 | 283 | Percent Loss of Substrate [6]: 99.8%; half-life at 1 μM (CYP2C8): 62 min; half-life at 1 μM (CYP2C9): 476 min; half-life at 1 μM (CYP2D6): 61 min; half-life at 1 μM (CYP3A4): 33 min; half-life at 1 μM (CYP2C19): 13 min; half-life at 1 μM (CYP2B6): < 5 min |
| Fc1cccc(Cl)c1CN1CCOCC1 [Compound 7, 4-(2-chloro-6-fluorobenzyl)morpholine] | 5.2 | I | > 10 | 24.8 | 85.5 | 14 | 7.6 | 91.4 | No Loss/No Loss | 0.8 | 916 | 100/100% | 1.3 | 551 | 100 | 4 | 173 | 97.3 | 1.5 | 478 | Kd (human CYP2A13; Kd CYP2A13, follow-up titration of HTS hit, Figure 1D): ~2 µM; Percent Loss of Substrate [6]: 100%; half-life at 1 μM (CYP2C8): 51 min; half-life at 1 μM (CYP2C9): 230 min; half-life at 1 μM (CYP2D6): 78 min; half-life at 1 μM (CYP3A4): 25 min; half-life at 1 μM (CYP2C19): 18 min; half-life at 1 μM (CYP2B6): < 5 min |
